This passage reports Activity and Kd results from ChEMBL document CHEMBL4732170, “Discovery of Small-Molecule Antagonists of the PWWP Domain of NSD2” (J Med Chem, 2021).

The source made the active and inactive calls. The rule behind the calls is not given here.

For experiment [1], the target named is DNA mismatch repair protein Msh6 (Homo sapiens) (UniProt P52701). Briefly: Binding affinity to MSH6 PWWP domain (unknown origin) assessed as aggregation temperature at 400 uM by heating at 25 to 85 degC by differential static light scattering method.
The target of experiment [2] is T1, Histone-lysine N-methyltransferase NSD2 (Homo sapiens, UniProt O96028).
T1 sequence (O96028 whole entry): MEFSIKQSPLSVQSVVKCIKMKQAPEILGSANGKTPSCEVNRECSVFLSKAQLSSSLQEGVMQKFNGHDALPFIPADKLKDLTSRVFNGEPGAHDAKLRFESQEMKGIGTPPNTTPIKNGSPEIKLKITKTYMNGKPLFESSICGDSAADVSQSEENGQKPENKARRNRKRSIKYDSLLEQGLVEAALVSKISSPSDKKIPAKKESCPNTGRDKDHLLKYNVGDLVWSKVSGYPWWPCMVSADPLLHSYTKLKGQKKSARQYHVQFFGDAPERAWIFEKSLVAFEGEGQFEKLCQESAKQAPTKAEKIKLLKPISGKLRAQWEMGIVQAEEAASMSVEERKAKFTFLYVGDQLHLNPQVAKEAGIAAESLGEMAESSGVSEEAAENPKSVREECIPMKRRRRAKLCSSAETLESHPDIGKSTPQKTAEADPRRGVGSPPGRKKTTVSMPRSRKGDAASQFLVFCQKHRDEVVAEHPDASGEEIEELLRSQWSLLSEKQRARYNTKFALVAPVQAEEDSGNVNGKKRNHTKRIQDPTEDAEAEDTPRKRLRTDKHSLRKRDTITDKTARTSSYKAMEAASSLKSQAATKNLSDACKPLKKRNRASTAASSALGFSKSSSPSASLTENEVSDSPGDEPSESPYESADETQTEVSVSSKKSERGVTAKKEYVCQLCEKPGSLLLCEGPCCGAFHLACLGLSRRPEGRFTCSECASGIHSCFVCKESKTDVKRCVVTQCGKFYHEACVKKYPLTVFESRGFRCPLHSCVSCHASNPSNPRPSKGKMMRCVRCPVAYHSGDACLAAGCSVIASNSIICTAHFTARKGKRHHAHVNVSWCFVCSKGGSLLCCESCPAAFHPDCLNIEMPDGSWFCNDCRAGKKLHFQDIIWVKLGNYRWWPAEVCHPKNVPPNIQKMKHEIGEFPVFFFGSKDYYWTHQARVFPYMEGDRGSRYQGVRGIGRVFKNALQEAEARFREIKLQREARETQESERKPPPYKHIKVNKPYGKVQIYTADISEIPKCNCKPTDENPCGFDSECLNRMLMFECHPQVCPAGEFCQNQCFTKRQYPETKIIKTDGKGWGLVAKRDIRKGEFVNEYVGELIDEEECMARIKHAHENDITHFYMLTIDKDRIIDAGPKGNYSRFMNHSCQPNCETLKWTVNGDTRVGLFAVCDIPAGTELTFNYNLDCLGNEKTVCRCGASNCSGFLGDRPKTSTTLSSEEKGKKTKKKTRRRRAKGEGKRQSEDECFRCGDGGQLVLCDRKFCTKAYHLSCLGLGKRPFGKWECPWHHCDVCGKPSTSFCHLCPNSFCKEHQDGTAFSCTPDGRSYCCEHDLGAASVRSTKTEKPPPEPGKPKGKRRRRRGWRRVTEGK
Put plainly: Binding affinity to NSD2 PWWP1 domain (unknown origin) assessed as dissociation constant by isothermal titration calorimetric analysis. A digest of the protocol: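 Reverse ITC: purified NSD2-PWWP1 (aa 211-350, human, E. coli-expressed, His-tag removed) dialyzed into 20 mM Tris pH 7.5, 100 mM NaCl. Protein at 1 mM titrated into cell holding 40 μM ligand, 1% DMSO in both. Twelve 4 μL injections at 25 °C. Kd from one-binding-site model fit.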
On the technique in general: Isothermal titration calorimetry measures the heat released or taken up as one component is titrated into another.

Experiment [3] addresses T2, Histone-lysine N-methyltransferase NSD3 (Homo sapiens) (UniProt Q9BZ95).
T2 sequence (whole entry): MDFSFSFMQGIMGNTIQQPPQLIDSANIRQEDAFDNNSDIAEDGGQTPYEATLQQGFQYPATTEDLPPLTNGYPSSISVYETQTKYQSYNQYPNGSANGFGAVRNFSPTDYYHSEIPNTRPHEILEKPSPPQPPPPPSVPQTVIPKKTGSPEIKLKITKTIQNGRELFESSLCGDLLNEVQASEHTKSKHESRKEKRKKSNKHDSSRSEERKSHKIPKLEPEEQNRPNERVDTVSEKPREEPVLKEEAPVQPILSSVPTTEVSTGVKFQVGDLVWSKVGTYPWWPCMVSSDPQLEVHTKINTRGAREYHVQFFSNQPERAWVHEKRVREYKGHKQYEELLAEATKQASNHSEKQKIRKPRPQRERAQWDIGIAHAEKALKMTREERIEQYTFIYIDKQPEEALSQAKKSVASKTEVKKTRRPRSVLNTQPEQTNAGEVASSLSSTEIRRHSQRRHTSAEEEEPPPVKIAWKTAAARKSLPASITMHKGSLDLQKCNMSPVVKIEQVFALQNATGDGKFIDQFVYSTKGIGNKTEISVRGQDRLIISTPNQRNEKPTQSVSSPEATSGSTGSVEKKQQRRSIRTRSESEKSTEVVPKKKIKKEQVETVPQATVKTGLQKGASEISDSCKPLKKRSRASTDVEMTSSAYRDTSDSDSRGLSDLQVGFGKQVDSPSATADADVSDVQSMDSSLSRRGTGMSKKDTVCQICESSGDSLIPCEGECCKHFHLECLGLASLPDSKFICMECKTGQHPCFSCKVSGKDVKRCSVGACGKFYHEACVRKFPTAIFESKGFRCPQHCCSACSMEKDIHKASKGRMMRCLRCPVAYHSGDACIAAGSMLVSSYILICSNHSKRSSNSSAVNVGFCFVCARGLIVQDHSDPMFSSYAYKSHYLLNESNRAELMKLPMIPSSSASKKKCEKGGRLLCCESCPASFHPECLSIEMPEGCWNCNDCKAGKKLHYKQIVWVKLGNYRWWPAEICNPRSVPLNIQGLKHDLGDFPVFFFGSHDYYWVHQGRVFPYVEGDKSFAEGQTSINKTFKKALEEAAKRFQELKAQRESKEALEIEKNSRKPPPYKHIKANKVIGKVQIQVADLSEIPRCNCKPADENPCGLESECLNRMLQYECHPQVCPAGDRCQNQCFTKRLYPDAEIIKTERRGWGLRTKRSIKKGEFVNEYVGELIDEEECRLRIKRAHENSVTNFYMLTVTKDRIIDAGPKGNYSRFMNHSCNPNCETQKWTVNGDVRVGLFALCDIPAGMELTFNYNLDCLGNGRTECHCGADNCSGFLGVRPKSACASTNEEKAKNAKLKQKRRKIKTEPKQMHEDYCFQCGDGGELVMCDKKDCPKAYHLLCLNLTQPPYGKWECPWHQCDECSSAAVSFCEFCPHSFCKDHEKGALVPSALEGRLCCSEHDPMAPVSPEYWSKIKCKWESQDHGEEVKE
Put plainly: Binding affinity to NSD3 PWWP1 domain (unknown origin) assessed as aggregation temperature at 400 uM by heating at 25 to 85 degC by differential static light scattering method.

DNA mismatch repair protein Msh6 (Homo sapiens), sequence (P52701 whole entry, the tested form may be a part): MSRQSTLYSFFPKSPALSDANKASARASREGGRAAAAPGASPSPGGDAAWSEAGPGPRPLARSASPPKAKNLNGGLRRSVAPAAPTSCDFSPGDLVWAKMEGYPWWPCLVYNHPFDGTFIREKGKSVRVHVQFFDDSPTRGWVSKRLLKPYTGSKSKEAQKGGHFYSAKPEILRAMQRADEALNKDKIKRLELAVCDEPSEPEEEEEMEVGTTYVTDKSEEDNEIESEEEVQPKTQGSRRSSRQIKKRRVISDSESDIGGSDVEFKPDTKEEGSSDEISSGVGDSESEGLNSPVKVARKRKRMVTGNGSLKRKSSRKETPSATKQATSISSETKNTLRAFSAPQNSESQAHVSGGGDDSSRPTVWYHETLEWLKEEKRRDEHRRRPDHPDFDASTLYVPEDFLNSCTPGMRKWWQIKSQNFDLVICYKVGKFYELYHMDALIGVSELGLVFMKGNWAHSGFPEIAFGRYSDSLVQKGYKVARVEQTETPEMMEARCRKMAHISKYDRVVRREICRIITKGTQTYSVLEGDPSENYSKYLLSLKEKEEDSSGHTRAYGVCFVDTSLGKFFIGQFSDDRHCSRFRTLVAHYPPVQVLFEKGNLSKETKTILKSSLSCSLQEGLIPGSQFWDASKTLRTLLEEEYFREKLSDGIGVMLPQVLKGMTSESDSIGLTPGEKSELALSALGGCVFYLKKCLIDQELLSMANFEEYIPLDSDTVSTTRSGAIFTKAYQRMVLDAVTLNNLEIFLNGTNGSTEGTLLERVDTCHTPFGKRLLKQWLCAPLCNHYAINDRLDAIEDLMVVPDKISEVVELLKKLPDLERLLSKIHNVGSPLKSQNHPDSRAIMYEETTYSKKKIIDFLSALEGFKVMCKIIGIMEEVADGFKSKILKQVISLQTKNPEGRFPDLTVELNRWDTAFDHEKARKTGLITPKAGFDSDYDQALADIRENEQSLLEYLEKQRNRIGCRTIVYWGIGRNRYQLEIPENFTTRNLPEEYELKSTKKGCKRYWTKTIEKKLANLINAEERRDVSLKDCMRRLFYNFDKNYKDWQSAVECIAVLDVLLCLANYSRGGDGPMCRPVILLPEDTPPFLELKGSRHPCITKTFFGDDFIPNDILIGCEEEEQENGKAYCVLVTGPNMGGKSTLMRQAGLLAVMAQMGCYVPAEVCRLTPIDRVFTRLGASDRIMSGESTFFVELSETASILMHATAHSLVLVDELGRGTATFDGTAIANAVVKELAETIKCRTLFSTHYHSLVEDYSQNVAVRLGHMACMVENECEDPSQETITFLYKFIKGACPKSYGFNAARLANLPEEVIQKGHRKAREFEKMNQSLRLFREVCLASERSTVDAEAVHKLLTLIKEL

What is called Kd is the constant that tells how readily two partners part at equilibrium. Take `N#Cc1ccc(C(C(N)=O)N2CCC2c2ccc(Cl)cc2)cc1` (stereo not drawn): the result in experiment [1] and in experiment [3] was inactive. For the same compound, in experiment [2], the dissociation constant Kd was 8.9 µM.
